For assay [1], the target named is Ribosomal protein S6 kinase alpha-1 (Homo sapiens) (UniProt Q15418). Briefly: Inhibition of RSK1 (unknown origin) at 10 uM relative to control. In outline: (§1)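 Single-concentration screen of each compound against a 59-protein-kinase panel, run at 10 µM or 1 µM. Activity relative to control is shown as a heat map across the panel.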
In assay [2] the target is Tyrosine-protein kinase Yes (Homo sapiens) (UniProt P07947). In words: Inhibition of YES1 (unknown origin) at 10 uM relative to control. In a few lines:
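Single-concentration screen across a panel of 59 protein kinases, with each compound tested at one fixed concentration. The read-out is residual kinase activity relative to control. Panel results are also condensed into a rescaled geometric mean (RGM) selectivity score.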

Assay [3] concerns the target Tyrosine-protein kinase Lck (Homo sapiens) (UniProt P06239). Briefly: Inhibition of Lck (unknown origin) at 10 uM relative to control. In outline: (§2)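 Single-point screen of each compound against a panel of 59 protein kinases, at 1 or 10 μM. The panel data are also summarised as a rescaled geometric mean selectivity score.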
Assay [4] has as its target Serine/threonine-protein kinase N2 (Homo sapiens) (UniProt Q16513). In words: Inhibition of PRK2 (unknown origin) at 10 uM relative to control. In a few lines: as §1
The target in assay [5] is MAP kinase-interacting serine/threonine-protein kinase 1 (Homo sapiens) (UniProt Q9BUB5). Briefly: Inhibition of MNK1 (unknown origin) at 10 uM relative to control. In a few lines: as §1
Chain of MAP kinase-interacting serine/threonine-protein kinase 1 (Homo sapiens) (Q9BUB5 whole entry, looked up): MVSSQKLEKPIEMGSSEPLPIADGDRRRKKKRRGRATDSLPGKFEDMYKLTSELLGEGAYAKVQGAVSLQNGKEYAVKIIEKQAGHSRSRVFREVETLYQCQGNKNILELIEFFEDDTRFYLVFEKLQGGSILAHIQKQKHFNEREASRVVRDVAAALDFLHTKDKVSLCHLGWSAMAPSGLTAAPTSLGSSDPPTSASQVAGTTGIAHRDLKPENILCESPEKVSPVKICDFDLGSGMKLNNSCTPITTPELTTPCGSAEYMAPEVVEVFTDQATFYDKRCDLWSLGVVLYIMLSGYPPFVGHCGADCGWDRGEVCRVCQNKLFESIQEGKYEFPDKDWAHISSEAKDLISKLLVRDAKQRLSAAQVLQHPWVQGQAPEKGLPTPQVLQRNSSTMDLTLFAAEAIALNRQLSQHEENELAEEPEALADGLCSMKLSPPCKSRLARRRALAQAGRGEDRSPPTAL
Assay [6] concerns the target T1, Serine/threonine-protein kinase 3 (Homo sapiens) (UniProt Q13188).
T1 sequence (whole entry): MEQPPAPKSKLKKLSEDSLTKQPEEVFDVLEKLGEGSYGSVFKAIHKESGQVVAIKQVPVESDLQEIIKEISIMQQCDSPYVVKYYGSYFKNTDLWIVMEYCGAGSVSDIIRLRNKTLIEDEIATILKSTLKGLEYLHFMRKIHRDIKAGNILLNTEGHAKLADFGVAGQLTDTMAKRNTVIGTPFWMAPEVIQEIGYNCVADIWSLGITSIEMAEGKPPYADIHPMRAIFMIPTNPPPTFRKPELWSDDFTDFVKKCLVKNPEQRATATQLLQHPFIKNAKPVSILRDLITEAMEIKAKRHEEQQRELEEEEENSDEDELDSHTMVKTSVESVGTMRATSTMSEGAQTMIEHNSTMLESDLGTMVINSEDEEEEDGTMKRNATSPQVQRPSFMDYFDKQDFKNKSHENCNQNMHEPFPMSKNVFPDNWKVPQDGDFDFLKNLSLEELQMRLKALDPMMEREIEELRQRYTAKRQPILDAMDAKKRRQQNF
In words: Inhibition of MST2 (unknown origin) at 10 uM relative to control. In outline: as §1

Assay [7] concerns the target Aurora kinase B (Homo sapiens) (UniProt Q96GD4). In words: Inhibition of Aurora B (unknown origin) at 10 uM relative to control. In a few lines: as §2
The target in assay [8] is T2, Serine/threonine-protein kinase BRSK2 (Homo sapiens) (UniProt Q8IWQ3).
T2 sequence (whole entry): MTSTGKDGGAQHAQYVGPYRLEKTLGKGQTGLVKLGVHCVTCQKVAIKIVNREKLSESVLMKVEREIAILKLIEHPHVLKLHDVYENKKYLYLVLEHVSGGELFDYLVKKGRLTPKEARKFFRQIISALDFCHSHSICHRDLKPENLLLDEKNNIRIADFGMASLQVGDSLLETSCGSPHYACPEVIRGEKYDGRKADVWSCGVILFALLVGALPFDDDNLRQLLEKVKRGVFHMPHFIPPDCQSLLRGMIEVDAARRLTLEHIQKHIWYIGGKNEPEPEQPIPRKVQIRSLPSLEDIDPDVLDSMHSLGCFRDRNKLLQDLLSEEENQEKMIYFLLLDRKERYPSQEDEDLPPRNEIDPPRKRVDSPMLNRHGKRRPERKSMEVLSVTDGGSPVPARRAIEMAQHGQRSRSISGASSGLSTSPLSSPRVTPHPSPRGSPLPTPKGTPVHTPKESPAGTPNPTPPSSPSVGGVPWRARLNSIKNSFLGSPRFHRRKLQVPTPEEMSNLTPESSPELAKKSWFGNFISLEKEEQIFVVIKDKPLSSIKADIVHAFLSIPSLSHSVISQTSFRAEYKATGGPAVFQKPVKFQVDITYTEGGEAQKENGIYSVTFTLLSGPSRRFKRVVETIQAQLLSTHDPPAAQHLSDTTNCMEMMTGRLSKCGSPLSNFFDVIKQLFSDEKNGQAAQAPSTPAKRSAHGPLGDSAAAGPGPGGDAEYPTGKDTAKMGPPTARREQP
Briefly: Inhibition of BRSK2 (unknown origin) at 10 uM relative to control. In outline: as §2

Assay [9] has as its target Glycogen synthase kinase-3 beta (Homo sapiens) (UniProt P49841). Briefly: Inhibition of GSK3b (unknown origin) at 10 uM relative to control. In a few lines:
as §2

Assay [10] deals with MAP/microtubule affinity-regulating kinase 3 (Homo sapiens) (UniProt P27448). In words: Inhibition of MARK3 (unknown origin) at 10 uM relative to control. In outline:
as §1

Assay [11] has as its target Mitogen-activated protein kinase 3 (Homo sapiens) (UniProt P27361). Briefly: Inhibition of ERK1 (unknown origin) at 10 uM relative to control. In outline:
as §2

The target in assay [12] is Mitogen-activated protein kinase 9 (Homo sapiens) (UniProt P45984). Briefly: Inhibition of JNK2 (unknown origin) at 10 uM relative to control. In outline:
as §2

In assay [13] the target is T3, MAP kinase-activated protein kinase 5 (Homo sapiens) (UniProt Q8IW41).
T3 sequence (whole entry): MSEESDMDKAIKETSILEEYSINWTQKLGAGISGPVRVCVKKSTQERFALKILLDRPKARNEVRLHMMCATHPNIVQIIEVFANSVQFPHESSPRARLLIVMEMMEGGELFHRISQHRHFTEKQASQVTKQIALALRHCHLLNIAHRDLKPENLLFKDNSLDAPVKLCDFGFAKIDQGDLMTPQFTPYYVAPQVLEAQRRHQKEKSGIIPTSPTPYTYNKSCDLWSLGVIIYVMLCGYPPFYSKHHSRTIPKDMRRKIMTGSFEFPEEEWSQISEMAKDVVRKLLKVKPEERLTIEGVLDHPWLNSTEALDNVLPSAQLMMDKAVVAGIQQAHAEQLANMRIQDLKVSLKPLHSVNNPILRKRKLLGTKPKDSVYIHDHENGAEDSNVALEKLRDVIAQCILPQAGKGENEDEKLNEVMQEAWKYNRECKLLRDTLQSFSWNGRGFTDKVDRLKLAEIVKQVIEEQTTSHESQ
In words: Inhibition of PRAK (unknown origin) at 10 uM relative to control. In outline:
as §1

For assay [14], the target named is Leucine-rich repeat serine/threonine-protein kinase 2 (Homo sapiens, UniProt Q5S007, G2019S). In words: Inhibition of recombinant human GST-tagged LRRK2 G2019S mutant catalytic domain (970 to 2527 residues) expressed in baculovirus expression system by radiometric assay.

Chain of Ribosomal protein S6 kinase alpha-1 (Homo sapiens) (Q15418 whole entry): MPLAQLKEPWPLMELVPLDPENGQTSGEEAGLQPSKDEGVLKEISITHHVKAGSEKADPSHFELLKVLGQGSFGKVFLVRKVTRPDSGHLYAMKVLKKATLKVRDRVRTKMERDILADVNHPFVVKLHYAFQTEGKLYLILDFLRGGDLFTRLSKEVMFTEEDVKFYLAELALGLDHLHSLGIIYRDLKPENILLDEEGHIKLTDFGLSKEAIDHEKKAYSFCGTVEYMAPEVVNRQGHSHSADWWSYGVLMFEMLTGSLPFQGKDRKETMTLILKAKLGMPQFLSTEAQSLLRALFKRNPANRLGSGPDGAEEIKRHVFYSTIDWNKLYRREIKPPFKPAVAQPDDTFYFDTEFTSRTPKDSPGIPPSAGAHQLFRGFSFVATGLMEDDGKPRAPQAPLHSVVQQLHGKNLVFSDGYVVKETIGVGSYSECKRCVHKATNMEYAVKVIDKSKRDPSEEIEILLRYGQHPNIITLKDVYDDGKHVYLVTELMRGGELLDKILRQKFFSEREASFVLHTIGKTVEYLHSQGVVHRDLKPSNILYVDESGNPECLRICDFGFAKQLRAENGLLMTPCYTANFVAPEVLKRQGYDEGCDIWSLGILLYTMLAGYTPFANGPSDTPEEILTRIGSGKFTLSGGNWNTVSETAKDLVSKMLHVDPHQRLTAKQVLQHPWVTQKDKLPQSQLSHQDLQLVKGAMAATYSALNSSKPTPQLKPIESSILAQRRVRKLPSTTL
Chain of Serine/threonine-protein kinase N2 (Homo sapiens) (Q16513 whole entry, looked up): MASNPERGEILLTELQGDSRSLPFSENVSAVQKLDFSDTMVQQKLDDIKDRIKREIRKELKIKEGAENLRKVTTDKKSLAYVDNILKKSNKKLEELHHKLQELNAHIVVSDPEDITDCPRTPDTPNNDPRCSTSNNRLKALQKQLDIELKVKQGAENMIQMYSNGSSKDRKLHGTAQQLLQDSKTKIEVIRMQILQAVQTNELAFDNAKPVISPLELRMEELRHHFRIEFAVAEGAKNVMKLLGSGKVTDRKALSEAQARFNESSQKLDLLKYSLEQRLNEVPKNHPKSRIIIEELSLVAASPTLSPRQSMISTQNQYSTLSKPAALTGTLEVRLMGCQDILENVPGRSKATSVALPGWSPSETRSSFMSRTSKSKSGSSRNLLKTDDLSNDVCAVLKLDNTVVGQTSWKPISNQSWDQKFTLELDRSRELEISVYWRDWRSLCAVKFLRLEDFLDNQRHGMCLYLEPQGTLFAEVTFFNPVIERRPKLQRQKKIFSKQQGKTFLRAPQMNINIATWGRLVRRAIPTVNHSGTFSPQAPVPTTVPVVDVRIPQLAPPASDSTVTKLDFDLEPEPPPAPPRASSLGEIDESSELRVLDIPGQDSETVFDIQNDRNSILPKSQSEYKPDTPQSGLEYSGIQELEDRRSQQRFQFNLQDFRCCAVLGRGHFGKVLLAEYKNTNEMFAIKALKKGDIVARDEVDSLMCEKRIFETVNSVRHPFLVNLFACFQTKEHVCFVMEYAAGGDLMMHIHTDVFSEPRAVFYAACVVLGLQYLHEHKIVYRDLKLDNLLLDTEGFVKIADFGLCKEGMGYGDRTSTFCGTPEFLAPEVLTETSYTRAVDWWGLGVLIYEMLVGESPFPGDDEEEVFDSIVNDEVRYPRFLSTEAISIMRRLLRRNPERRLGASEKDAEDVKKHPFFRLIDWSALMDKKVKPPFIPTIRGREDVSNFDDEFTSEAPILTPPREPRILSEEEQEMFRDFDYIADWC
Chain of Tyrosine-protein kinase Yes (Homo sapiens) (P07947 2-543 limits assumed): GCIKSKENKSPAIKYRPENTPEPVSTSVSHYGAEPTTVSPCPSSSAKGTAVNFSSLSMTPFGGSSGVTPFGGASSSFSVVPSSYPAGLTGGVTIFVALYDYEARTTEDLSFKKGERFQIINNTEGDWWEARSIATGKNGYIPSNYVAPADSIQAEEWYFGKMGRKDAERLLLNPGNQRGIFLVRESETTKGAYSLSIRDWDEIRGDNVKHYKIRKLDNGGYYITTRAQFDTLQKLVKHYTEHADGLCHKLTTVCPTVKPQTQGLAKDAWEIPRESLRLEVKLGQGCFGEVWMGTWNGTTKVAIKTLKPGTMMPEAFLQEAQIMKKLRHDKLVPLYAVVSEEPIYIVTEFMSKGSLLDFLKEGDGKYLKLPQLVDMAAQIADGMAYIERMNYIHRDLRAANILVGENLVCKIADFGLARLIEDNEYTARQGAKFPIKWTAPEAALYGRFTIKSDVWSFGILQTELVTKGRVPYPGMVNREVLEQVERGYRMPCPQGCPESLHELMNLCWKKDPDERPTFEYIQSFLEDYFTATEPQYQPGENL
Chain of Aurora kinase B (Homo sapiens) (Q96GD4 whole entry): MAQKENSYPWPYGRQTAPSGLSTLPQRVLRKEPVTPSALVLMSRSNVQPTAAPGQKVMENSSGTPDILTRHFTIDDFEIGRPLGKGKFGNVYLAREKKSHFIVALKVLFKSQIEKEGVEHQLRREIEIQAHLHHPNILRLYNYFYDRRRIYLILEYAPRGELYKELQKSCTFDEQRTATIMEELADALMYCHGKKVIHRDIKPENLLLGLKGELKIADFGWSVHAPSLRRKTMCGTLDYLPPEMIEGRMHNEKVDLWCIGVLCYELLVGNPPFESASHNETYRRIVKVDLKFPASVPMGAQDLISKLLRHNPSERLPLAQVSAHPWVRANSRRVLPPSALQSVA
Chain of Mitogen-activated protein kinase 3 (Homo sapiens) (P27361 whole entry): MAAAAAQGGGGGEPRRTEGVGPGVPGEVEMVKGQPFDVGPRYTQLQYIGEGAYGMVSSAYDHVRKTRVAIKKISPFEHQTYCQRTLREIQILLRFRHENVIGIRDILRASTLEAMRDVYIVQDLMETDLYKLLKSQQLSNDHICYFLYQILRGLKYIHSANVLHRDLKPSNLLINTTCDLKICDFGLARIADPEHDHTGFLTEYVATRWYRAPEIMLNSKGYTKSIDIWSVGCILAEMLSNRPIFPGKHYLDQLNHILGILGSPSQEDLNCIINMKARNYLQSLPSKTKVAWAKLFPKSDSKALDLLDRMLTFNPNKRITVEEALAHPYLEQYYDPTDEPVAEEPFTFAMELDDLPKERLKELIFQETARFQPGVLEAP
Chain of Glycogen synthase kinase-3 beta (Homo sapiens) (P49841 whole entry, looked up): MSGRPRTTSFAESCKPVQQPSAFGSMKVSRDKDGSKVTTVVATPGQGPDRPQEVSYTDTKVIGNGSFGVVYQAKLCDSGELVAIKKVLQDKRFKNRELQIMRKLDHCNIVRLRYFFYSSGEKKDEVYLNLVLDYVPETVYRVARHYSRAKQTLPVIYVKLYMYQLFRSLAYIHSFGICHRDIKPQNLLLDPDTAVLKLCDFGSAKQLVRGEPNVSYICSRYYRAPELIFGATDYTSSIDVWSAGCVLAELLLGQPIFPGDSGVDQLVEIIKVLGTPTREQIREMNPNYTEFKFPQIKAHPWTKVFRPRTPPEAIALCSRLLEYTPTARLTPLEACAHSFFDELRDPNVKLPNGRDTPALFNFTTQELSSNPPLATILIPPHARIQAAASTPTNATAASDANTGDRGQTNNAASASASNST
Chain of Tyrosine-protein kinase Lck (Homo sapiens) (P06239 2-509 limits assumed): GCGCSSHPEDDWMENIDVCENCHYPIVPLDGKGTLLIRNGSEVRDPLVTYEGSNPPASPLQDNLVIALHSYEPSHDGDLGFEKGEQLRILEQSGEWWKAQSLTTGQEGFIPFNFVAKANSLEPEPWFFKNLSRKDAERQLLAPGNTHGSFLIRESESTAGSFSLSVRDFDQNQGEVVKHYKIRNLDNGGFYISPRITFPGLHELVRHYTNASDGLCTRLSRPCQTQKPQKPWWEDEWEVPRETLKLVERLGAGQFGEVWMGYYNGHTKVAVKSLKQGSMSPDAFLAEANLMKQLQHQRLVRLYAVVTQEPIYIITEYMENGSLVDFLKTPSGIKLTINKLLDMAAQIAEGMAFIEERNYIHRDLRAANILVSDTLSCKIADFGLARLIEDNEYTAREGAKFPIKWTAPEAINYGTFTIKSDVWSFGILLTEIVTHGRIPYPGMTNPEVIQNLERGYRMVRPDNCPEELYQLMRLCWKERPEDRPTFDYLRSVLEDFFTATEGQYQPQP
Chain of Mitogen-activated protein kinase 9 (Homo sapiens) (P45984 whole entry, looked up): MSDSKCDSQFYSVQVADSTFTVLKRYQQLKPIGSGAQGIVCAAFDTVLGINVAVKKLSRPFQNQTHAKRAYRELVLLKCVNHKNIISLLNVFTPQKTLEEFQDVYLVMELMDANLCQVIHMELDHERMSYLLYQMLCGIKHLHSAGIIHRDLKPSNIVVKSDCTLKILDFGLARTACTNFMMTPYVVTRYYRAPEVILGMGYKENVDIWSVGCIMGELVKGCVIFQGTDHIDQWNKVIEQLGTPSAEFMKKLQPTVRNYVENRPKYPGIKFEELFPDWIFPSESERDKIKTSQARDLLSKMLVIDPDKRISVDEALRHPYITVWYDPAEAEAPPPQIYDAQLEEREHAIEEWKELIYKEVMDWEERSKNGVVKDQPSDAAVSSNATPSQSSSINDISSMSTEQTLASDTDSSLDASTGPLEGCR

As usually defined, the inhibition is the percentage by which the read-out fell short of the control. A high value points to a strong effect. By IC50 is commonly meant the concentration at which inhibition is half-maximal. In the case of `Cc1n[nH]c2ccnc(OC3CCCCC3)c12`, the inhibition was determined as 84% in assay [1]; 44% in [2]; 47% in [3]; 92% in [4]; 12% in assay [5]; 79% in [6]. Moreover, the inhibition in assay [7] came to 88%; in assay [8], 67%; in assay [9] it was 73%; in assay [10], 46%; in [11] it was 48%; in assay [12], 66%. In assay [13], this compound registered an inhibition of 7%. Further, the half-maximal inhibitory concentration (IC50) in [14] turned out to be 67 nM.

For `c1cc(-c2n[nH]c3ccnc(OC4CCOCC4)c23)cc(N2CCOCC2)n1`, the IC50 in assay [14] is 12 nM.

For `Cc1n[nH]c2ccnc(Nc3ccccc3F)c12`, the inhibition in assay [1] was 61%; in [2], 26%; in [3] it was 22%; in [4], 50%; in [5], 18%; in [6], 66%. Also, the inhibition in assay [7] amounted to 80%; in assay [8], 68%; in [9], 53%; in [10] it was 46%; in assay [11], 69%; in assay [12] it was 54%. The compound also returned an inhibition in assay [13] of 11%. Further, the IC50 in assay [14] stood at 150 nM.

In the case of `CC(C)n1cc(-c2n[nH]c3ccnc(OC4CCOCC4)c23)cn1`, in assay [14], the IC50 is 11 nM.

Consider `Cc1n[nH]c2ccnc(Nc3ccc4ncsc4c3)c12`, for which the inhibition was 84% in assay [1]; 8% in assay [3]; 72% in [6]; 35% in [8]; 36% in assay [10]; 49% in assay [12]. For the same compound, the inhibition in assay [13] is 10%. In [14], the IC50 is 130 to 380 nM.

Turning to `Cc1n[nH]c2ccnc(NC3CCCCC3)c12`, the inhibition was 59% in assay [1]; 30% in [2]; 13% in assay [3]; 63% in [4]; 0% in assay [5]; 80% in assay [6]. The inhibition in assay [7] is 80%; in [8], 46%; in assay [9], 23%; in assay [10] it was 34%; in [11], 40%; in assay [12] it was 41%. In [13], this compound came in with an inhibition of 3%. In assay [14], the IC50 turned out to be 390 nM.
